Measurements published in ChEMBL document CHEMBL1154186, “Synthesis, kinase inhibitory potencies, and in vitro antiproliferative evaluation of new Pim kinase inhibitors” (J Med Chem, 2009).

Assays:
[1] = Inhibition of PKA assessed as residual enzyme activity at 10 uM relative to untreated control
In short: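 PKA (5-20 m-units) was assayed in 8 mM Mops pH 7.5 and 0.2 mM EDTA, with LRRASLG at 300 µM and [γ-33P]ATP at 20 µM plus 10 mM Mg acetate, 30 min at 21 °C, then P81 filter capture. Compound at 10 µM; % residual activity versus uninhibited control, duplicates.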

[2] = molecular target: Calcium/calmodulin-dependent protein kinase kinase 1 (Homo sapiens) (UniProt Q8N5S9); test: Inhibition of CAMKKalpha assessed as residual enzyme activity at 10 uM relative to untreated control
Sequence of Calcium/calmodulin-dependent protein kinase kinase 1 (Homo sapiens) (Q8N5S9 whole entry, looked up): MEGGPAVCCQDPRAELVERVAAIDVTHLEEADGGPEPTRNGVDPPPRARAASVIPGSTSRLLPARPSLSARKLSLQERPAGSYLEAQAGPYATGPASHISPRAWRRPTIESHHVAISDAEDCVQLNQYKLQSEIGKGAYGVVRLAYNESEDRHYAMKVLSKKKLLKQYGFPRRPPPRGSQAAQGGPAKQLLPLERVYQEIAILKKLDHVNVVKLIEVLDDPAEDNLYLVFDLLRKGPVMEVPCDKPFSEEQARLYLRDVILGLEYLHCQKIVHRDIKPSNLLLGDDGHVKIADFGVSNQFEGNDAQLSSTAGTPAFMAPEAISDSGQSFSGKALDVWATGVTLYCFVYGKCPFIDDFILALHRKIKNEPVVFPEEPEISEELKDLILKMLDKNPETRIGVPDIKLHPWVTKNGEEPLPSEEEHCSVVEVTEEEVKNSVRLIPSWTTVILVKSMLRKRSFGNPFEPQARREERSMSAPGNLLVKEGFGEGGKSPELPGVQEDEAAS

[3] = Inhibition of CK1 assessed as residual enzyme activity at 10 uM relative to untreated control
[4] = molecular target: Protein kinase C zeta type (Homo sapiens) (UniProt Q05513); test: Inhibition of PKCzeta assessed as residual enzyme activity at 10 uM relative to untreated control
Sequence of Protein kinase C zeta type (Homo sapiens) (Q05513 whole entry, looked up): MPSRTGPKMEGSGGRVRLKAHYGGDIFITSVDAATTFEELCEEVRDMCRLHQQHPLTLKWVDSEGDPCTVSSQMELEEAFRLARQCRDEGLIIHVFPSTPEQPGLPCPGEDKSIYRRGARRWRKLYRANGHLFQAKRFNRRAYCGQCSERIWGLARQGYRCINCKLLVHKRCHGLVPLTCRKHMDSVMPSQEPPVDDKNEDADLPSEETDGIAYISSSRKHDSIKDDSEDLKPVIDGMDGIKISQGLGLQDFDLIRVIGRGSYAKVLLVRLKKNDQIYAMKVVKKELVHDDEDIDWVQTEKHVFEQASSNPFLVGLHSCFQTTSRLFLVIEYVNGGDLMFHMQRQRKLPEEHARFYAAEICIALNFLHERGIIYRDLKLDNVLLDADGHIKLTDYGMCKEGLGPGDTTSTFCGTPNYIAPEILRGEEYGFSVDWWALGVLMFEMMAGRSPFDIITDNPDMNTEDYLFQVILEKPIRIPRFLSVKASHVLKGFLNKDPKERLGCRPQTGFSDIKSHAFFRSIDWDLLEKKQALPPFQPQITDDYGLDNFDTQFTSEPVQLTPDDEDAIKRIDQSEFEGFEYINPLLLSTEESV

[5] = molecular target: T1, Serine/threonine-protein kinase D1 (Homo sapiens) (UniProt Q15139); test: Inhibition of PKD1 assessed as residual enzyme activity at 10 uM relative to untreated control
T1 sequence (whole entry): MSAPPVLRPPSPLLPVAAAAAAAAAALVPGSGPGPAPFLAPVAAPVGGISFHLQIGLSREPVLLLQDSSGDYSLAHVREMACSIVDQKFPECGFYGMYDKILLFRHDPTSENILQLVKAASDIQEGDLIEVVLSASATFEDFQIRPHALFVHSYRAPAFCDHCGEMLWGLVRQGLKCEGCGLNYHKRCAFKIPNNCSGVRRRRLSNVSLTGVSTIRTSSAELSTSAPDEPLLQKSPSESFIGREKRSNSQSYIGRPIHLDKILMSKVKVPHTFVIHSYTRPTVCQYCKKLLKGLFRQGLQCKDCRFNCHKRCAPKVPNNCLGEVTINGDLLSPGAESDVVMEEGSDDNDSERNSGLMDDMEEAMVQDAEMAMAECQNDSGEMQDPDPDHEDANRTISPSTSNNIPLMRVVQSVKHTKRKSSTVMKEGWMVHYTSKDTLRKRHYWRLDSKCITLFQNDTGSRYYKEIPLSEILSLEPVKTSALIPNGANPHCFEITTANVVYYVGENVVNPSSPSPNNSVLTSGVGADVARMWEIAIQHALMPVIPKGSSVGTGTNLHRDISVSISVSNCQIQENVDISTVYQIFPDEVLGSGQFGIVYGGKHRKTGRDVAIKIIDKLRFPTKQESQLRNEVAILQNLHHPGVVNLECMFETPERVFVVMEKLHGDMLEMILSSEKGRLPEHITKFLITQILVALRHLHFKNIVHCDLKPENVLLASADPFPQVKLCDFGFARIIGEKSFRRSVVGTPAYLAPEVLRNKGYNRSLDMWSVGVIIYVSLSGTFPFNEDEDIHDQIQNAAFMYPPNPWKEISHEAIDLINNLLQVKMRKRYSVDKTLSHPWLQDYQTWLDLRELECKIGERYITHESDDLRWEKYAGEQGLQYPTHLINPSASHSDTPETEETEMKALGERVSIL

[6] = molecular target: T2, Inhibitor of nuclear factor kappa-B kinase subunit beta (Homo sapiens) (UniProt O14920); test: Inhibition of IKK-beta assessed as residual enzyme activity at 10 uM relative to untreated control
T2 sequence (whole entry): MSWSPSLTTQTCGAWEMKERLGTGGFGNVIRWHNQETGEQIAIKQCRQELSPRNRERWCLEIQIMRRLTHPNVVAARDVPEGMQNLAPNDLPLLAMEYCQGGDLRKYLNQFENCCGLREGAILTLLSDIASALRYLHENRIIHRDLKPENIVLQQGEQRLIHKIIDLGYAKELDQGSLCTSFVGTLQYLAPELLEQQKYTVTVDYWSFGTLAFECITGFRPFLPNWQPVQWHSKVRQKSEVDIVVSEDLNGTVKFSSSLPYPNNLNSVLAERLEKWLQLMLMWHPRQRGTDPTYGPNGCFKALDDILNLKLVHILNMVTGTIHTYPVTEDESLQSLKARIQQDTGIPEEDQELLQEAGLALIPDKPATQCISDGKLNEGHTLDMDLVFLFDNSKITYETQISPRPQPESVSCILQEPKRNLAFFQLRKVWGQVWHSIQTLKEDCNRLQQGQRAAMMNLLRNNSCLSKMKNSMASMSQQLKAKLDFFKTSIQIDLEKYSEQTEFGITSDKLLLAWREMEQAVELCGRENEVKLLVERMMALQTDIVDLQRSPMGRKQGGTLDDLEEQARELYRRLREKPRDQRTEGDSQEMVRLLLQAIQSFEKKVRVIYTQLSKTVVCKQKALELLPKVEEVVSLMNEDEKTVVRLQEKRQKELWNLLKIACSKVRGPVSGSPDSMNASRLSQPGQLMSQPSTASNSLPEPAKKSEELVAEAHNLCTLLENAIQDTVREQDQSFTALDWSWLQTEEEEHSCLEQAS
In short: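 Radiometric filter-binding assay at 21 °C for 30 min. Mix: 50 mM Tris/HCl pH 7.5, 0.1 mM EGTA, 0.1% 2-mercaptoethanol, 10 mM Mg acetate and [γ-33P]ATP (800 cpm/pmol) at 5 µM. Stopped with orthophosphoric acid and spotted on P81. Compound at 10 µM; activity given as % remaining versus no-inhibitor control, duplicates. Kinases human full-length unless noted.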

[7] = molecular target: MAP kinase-interacting serine/threonine-protein kinase 1 (Homo sapiens) (UniProt Q9BUB5); test: Inhibition of MNK1 assessed as residual enzyme activity at 10 uM relative to untreated control
Sequence of MAP kinase-interacting serine/threonine-protein kinase 1 (Homo sapiens) (Q9BUB5 whole entry, looked up): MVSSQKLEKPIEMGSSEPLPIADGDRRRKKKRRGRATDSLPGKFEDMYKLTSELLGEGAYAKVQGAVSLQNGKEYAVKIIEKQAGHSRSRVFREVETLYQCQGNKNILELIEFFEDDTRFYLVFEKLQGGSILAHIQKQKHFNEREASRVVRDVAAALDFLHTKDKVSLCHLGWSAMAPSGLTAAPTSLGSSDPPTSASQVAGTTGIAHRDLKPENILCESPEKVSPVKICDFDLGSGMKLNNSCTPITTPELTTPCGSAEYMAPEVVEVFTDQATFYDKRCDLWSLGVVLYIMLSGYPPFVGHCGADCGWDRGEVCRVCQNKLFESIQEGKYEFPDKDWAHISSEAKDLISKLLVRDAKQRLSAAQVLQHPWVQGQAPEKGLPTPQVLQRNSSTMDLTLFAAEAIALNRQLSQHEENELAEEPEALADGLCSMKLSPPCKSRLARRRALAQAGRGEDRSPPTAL
In short: (§1)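 Assayed with [γ-33P]ATP at 50 µM and 10 mM Mg acetate in 50 mM Tris/HCl pH 7.5, 0.1 mM EGTA, 0.1% 2-mercaptoethanol, 30 min, 21 °C. Phosphoric acid stop, P81 filter capture. ERK2 and Lck are mouse; AMPK is rat. 10 µM compound; % activity remaining relative to control without inhibitor, duplicates.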

[8] = molecular target: T3, Serine/threonine-protein kinase Nek2 (Homo sapiens) (UniProt P51955); test: Inhibition of NEK2alpha assessed as residual enzyme activity at 10 uM relative to untreated control; in short: as §1
T3 sequence (whole entry): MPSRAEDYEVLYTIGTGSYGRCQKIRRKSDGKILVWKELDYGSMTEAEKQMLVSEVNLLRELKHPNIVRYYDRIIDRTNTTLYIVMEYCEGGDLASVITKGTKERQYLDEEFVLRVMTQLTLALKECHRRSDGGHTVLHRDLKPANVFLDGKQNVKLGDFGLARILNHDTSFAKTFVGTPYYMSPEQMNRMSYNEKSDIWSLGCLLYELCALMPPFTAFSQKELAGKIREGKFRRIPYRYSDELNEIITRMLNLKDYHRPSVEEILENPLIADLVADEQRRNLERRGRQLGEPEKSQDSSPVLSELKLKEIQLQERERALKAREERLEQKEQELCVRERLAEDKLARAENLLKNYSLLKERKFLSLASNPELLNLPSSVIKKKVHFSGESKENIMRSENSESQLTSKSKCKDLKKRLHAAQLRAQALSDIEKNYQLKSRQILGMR

Activity [1] [%] | Activity [2] [%] | Activity [3] [%] | Activity [4] [%] | Activity [5] [%] | Activity [6] [%] | Activity [7] [%] | Activity [8] [%] | SMILES
95 | 76 | 107 | 91 | 83 | 106 | 69 | 104 | c1ccc2c(c1)[nH]c1c2ccc2cc[nH]c21
96 | 92 | 99 | 87 | 71 | 110 | 101 | 96 | c1ccc2c(c1)[nH]c1c3cc[nH]c3ccc21
83 | 90 | 113 | 91 | 87 | 108 | 106 | 100 | O=Cc1c[nH]c2ccc3c4ccccc4[nH]c3c12
60 | 42 |  | 83 | 28 | 71 | 27 | 88 | O=Cc1c[nH]c2c1ccc1c3ccccc3[nH]c12
